# Measurements taken from ChEMBL document CHEMBL1145325, “p38 MAP kinase inhibitors. Part 3: SAR on 3,4-dihydropyrimido[4,5-d]pyrimidin-2-ones and 3,4-dihydropyrido[4,3-d]pyrimidin-2-ones” (Bioorg Med Chem Lett, 2006).
# Legend:
# [1] = target: Mitogen-activated protein kinase 14 (Homo sapiens, UniProt Q16539); experiment: Inhibition of p38alpha
# THP-1 [2] = experiment: Inhibition of LPS-stimulated TNFalpha release in human THP1 cells; type: functional, cell-based
# Outline: (§1)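 THP-1 cells at 2.5 · 10⁶/mL suspended in a PBS-based medium. Compound added in DMSO, then LPS. Incubated 4 h at 37 °C under CO₂. TNF-α in the supernatant measured by sandwich ELISA, with anti-human TNF-α as the capture antibody.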
# Homo sapiens [3] = species: Homo sapiens; experiment: Inhibition of LPS-stimulated TNFalpha release in human whole blood; type: functional, organism-based
# [4] = target: Voltage-gated L-type calcium channel (Homo sapiens, UniProt Q13936+Q13698+Q01668+O60840); experiment: Binding affinity to DLZ binding site of calcium channel; type: protein assay
# [5] = target: Voltage-gated inwardly rectifying potassium channel KCNH2 (Homo sapiens, UniProt Q12809); experiment: Binding affinity to iKr potassium channel
# Sequence of Voltage-gated inwardly rectifying potassium channel KCNH2 (Q12809 whole entry): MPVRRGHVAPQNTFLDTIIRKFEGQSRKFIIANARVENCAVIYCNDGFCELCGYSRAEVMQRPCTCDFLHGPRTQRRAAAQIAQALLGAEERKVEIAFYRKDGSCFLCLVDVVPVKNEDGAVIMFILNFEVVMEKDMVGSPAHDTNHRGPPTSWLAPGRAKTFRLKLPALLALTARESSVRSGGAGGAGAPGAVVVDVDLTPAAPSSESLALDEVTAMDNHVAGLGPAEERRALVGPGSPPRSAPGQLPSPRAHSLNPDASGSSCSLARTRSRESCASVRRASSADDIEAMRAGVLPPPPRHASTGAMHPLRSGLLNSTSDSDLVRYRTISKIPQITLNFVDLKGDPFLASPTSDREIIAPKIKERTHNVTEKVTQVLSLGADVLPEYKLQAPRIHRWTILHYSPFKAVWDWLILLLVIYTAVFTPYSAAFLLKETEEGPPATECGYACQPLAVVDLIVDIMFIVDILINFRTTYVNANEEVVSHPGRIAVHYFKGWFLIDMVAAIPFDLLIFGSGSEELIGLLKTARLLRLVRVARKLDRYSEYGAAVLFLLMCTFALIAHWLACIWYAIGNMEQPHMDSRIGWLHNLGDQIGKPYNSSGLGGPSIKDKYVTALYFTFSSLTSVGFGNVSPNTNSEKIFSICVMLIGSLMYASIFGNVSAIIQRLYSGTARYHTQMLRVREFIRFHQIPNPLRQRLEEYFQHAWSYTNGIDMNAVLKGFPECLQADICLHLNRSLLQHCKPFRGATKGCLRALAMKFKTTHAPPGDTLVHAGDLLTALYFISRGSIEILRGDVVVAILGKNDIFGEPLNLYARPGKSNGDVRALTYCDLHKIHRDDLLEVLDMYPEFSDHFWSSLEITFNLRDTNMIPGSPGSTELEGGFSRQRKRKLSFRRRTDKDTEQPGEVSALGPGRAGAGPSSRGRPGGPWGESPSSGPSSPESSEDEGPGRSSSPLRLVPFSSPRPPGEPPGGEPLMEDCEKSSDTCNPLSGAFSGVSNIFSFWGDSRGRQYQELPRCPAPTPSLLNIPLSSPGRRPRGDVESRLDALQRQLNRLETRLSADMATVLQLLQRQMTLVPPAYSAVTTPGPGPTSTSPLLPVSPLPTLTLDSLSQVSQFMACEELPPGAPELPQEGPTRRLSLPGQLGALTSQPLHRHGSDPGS
# Homo sapiens [6] = species: Homo sapiens; experiment: Inhibition of LPS-stimulated TNFalpha release in human whole blood upto 15 uM; type: functional, organism-based
# [7] = Oral bioavailability in rat; type: ADME, organism-based; settings: in vivo
# [8] = Half life in rat; type: ADME, organism-based; settings: in vivo
# THP-1 [9] = experiment: Inhibition of LPS-stimulated TNFalpha release in human THP1 cells upto 15 uM; type: functional, cell-based; outline: as §1
# Sequence of Mitogen-activated protein kinase 14 (Q16539 whole entry): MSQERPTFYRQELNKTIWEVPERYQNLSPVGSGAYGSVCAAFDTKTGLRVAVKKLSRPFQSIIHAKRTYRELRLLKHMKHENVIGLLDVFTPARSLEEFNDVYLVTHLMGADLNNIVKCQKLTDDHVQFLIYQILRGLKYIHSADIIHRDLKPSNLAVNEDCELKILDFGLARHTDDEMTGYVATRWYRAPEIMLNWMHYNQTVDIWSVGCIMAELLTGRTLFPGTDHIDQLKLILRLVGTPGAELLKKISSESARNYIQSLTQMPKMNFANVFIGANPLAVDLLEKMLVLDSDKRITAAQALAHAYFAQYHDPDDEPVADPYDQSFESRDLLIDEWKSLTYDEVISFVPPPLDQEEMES
SMILES,IC50 [1] [nM],IC50 (THP-1 [2]) [nM],IC50 (Homo sapiens [3]) [nM],Activity [4] [µM],Activity [5] [µM],IC50 (Homo sapiens [6]),bioavailability [7] [%],half-life [8] [h],IC50 (THP-1 [9])
CC1(C)CC(Nc2nc(-c3ccccc3Cl)c3c(n2)N(c2c(Cl)cccc2Cl)C(=O)NC3)CC(C)(C)N1,0.7,2.6,38,1.2,4.5,–,–,–,–
O=C1NCc2c(-c3ccccc3Cl)cc(O)cc2N1c1c(Cl)cccc1Cl,2,–,–,–,–,–,–,–,–
C[C@@H]1CN(c2nc(-c3ccc(Cl)cc3Cl)c3c(n2)N(c2c(Cl)cccc2Cl)C(=O)NC3)C[C@H](C)O1,2,500,–,6,5,Not Active,–,–,–
CN(C)CCOc1nc(-c2ccccc2Cl)c2c(n1)N(c1c(Cl)cccc1Cl)C(=O)NC2,4.2,21,250,8.8,10,–,–,–,–
CN(C)CCN1CCN(c2nc(-c3ccccc3Cl)c3c(n2)N(c2c(Cl)cccc2Cl)C(=O)NC3)CC1,0.5,2.3,100,1.7,3.8,–,–,–,–
O=C1NCc2c(-c3ccccc3Cl)nc(NC3CN4CCC3CC4)nc2N1c1c(Cl)cccc1Cl (stereo not drawn),1.2,34,360,1.3,5.8,–,–,–,–
CC(C)N1CCC(c2cc(-c3ccc(F)cc3F)c3c(c2)N(c2c(Cl)cccc2Cl)C(=O)NC3)CC1,0.2,–,20,–,–,–,–,–,–
CC(C)N1CCC(c2cc3c(c(-c4ccccc4Cl)n2)CNC(=O)N3c2c(Cl)cccc2Cl)CC1,–,–,–,–,–,–,18,2.1,–
CSc1nc(-c2ccccc2Cl)c2c(n1)N(c1c(Cl)cccc1Cl)C(=O)NC2,10,700,–,6,–,Not Active,–,–,–
CN1C2CCC1CC(Nc1nc(-c3ccccc3Cl)c3c(n1)N(c1c(Cl)cccc1Cl)C(=O)NC3)C2 (stereo not drawn),0.5,2.6,17,2.2,8.9,–,–,–,–
Nc1nc(-c2ccccc2Cl)c2c(n1)N(c1c(Cl)cccc1Cl)C(=O)NC2,5.3,81,2000,9.2,–,–,100,1.1,–
CS(=O)(=O)c1nc(-c2ccccc2Cl)c2c(n1)N(c1c(Cl)cccc1Cl)C(=O)NC2,4.2,500,–,> 10,9,Not Active,–,–,–
CN(C)CCN1CCN(c2nc(-c3ccc(Cl)cc3Cl)c3c(n2)N(c2c(Cl)cccc2Cl)C(=O)NC3)CC1,1,22,42,0.22,–,–,3,–,–
CN(C)CCNc1nc(-c2ccc(Cl)cc2Cl)c2c(n1)N(c1c(Cl)cccc1Cl)C(=O)NC2,5.6,20,32,1,0.5,–,–,–,–
COCCNc1nc(-c2ccc(Cl)cc2Cl)c2c(n1)N(c1c(Cl)cccc1Cl)C(=O)NC2,2,97,270,> 10,3,–,–,–,–
O=C1NCc2c(-c3ccccc3Cl)nc(O)nc2N1c1c(Cl)cccc1Cl,4,170,–,7,4.6,Not Active,–,–,–
CC(C)Nc1nc(-c2ccccc2Cl)c2c(n1)N(c1c(Cl)cccc1Cl)C(=O)NC2,1.1,38,–,10,4.5,Not Active,–,–,–
O=C1NCc2c(-c3ccccc3Cl)nc(N3CCc4[nH]ncc4C3)nc2N1c1c(Cl)cccc1Cl,1.9,28,500,> 30,10,–,–,–,–
CC(C)(C)CNc1nc(-c2ccccc2Cl)c2c(n1)N(c1c(Cl)cccc1Cl)C(=O)NC2,0.8,21,1000,> 30,10,–,–,–,–
O=C1NCc2c(-c3ccccc3Cl)nc(NN3CCOCC3)nc2N1c1c(Cl)cccc1Cl,4,99,1000,7,6.9,–,–,–,–
O=C1NCc2c(-c3ccc(F)cc3F)cc(C3CCNCC3)cc2N1c1c(Cl)cccc1Cl,–,–,10,–,–,–,–,–,–
CC(C)N1CCC(Nc2nc(-c3ccccc3Cl)c3c(n2)N(c2c(Cl)cccc2Cl)C(=O)NC3)CC1,0.6,1,15,3.3,6.4,–,24,2,–
O=C1NCc2c(-c3ccccc3Cl)nc(N3CCOCC3)nc2N1c1c(Cl)cccc1Cl,2,500,–,6,–,Not Active,–,–,–
CC(C)N1CCN(c2nc(-c3ccc(Cl)cc3Cl)c3c(n2)N(c2c(Cl)cccc2Cl)C(=O)NC3)CC1,20,330,1940,0.7,0.2,–,–,–,–
Nc1cc(-c2ccccc2Cl)c2c(c1)N(c1c(Cl)cccc1Cl)C(=O)NC2,6,–,–,–,–,–,–,–,–
CNc1nc(-c2ccccc2Cl)c2c(n1)N(c1c(Cl)cccc1Cl)C(=O)NC2,2,22,850,10,6.4,–,–,–,–
CN(C)c1nc(-c2ccccc2Cl)c2c(n1)N(c1c(Cl)cccc1Cl)C(=O)NC2,3,–,–,> 10,6,Not Active,–,–,Not Active
